Data reported in ChEMBL document CHEMBL3414565, “Discovery of novel AHLs as potent antiproliferative agents” (Eur J Med Chem, 2015).

Tests used:
MCF7 [1] = assay: Cell cycle arrest in human MCF7 cells assessed as accumulation at G2/M phase at 2 uM after 12 hrs by propidium iodide staining-based flow cytometry (reference value: 16.53%); assay type: functional
MCF7 [2] = assay: Induction of apoptosis in human MCF7 cells assessed as viable cells at 8 uM after 12 hrs by annexin V-FITC/propidium iodide staining-based flow cytometry (reference value: 85.4%); assay type: functional; conditions: MCF7, 12 h, read-out: Activity
Procedure, shortened: (§1)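 MCF-7 cells were plated at 5.0 × 10^6 cells/mL and held 12 or 24 h at 37 °C. Exponentially growing cells then received complete medium (blank) or compound at 0, 2, 4 or 8 for 12 or 24 h. Harvested cells were stained with Annexin V-FITC/PI and analysed by flow cytometry. Quadrants were scored as live, early apoptotic (annexin+/PI−), late apoptotic (double positive) and damaged (PI+ only).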

MCF7 [3] = assay: Cell cycle arrest in human MCF7 cells assessed as accumulation at G1/G0 phase at 2 uM after 12 hrs by propidium iodide staining-based flow cytometry (reference value: 60.51%); assay type: functional
MCF7 [4] = assay: Induction of apoptosis in human MCF7 cells assessed as early apoptotic cells at 4 uM after 12 hrs by annexin V-FITC/propidium iodide staining-based flow cytometry (reference value: 7.2%); assay type: functional; procedure, shortened: as §1
MCF7 [5] = assay: Induction of apoptosis in human MCF7 cells after 12 to 24 hrs by annexin V-FITC/propidium iodide staining-based flow cytometry; assay type: functional, cell-based; procedure, shortened: as §1
MCF7 [6] = assay: Cell cycle arrest in human MCF7 cells assessed as accumulation at S phase at 8 uM after 24 hrs by propidium iodide staining-based flow cytometry (reference value: 40.08%); assay type: functional
MCF7 [7] = assay: Cell cycle arrest in human MCF7 cells assessed as accumulation at G2/M phase at 4 uM after 24 hrs by propidium iodide staining-based flow cytometry (reference value: 16.27%); assay type: functional
MCF7 [8] = assay: Cell cycle arrest in human MCF7 cells assessed as accumulation at S phase at 2 uM after 24 hrs by propidium iodide staining-based flow cytometry (reference value: 40.08%); assay type: functional
MCF7 [9] = assay: Cytotoxicity against human MCF7 cells after 72 hrs by MTT assay; assay type: functional, cell-based; conditions: MCF7, 72 h
Procedure, shortened: (§2)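 Cells were grown in RPMI1640 and seeded at 5 × 10^3 cells/well, then left 24 h at 37 °C. Medium was replaced with fresh medium holding a range of compound concentrations, from 10 mM DMSO stocks with final DMSO at most 0.1%. Exposure lasted 72 h. MTT (5 mg/mL) was added for 4 h at 37 °C, formazan was dissolved in DMSO and A570 was read. IC50 came from dose-response curves as mean ± SD of three independent experiments.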

MCF7 [10] = assay: Cell cycle arrest in human MCF7 cells assessed as accumulation at G2/M phase at 2 to 8 uM by propidium iodide staining-based flow cytometry; assay type: functional; conditions: TDE = time-dependent effect
MCF7 [11] = assay: Cell cycle arrest in human MCF7 cells assessed as accumulation at G1/G0 phase at 8 uM after 24 hrs by propidium iodide staining-based flow cytometry (reference value: 46.77%); assay type: functional
MCF7 [12] = assay: Cell cycle arrest in human MCF7 cells assessed as accumulation at S phase at 2 uM after 12 hrs by propidium iodide staining-based flow cytometry (reference value: 26.65%); assay type: functional
MCF7 [13] = assay: Induction of apoptosis in human MCF7 cells at 2 to 8 uM by annexin V-FITC/propidium iodide staining-based flow cytometry; assay type: functional, cell-based; conditions: TDE = time-dependent effect
MCF7 [14] = assay: Cell cycle arrest in human MCF7 cells assessed as accumulation at G1/G0 phase at 4 uM after 12 hrs by propidium iodide staining-based flow cytometry (reference value: 60.51%); assay type: functional
MCF7 [15] = assay: Cell cycle arrest in human MCF7 cells assessed as accumulation at S phase at 8 uM after 12 hrs by propidium iodide staining-based flow cytometry (reference value: 26.65%); assay type: functional
MCF7 [16] = assay: Induction of apoptosis in human MCF7 cells assessed as viable cells at 2 uM after 12 hrs by annexin V-FITC/propidium iodide staining-based flow cytometry (reference value: 85.4%); assay type: functional; conditions: MCF7, 12 h, read-out: Activity; procedure, shortened: as §1
MCF7 [17] = assay: Induction of apoptosis in human MCF7 cells assessed as late apoptotic cells at 8 uM after 24 hrs by annexin V-FITC/propidium iodide staining-based flow cytometry (reference value: 2.1%); assay type: functional; procedure, shortened: as §1
MCF7 [18] = assay: Induction of apoptosis in human MCF7 cells assessed as late apoptotic cells at 8 uM after 12 hrs by annexin V-FITC/propidium iodide staining-based flow cytometry (reference value: 2.7%); assay type: functional; procedure, shortened: as §1
MCF7 [19] = assay: Induction of apoptosis in human MCF7 cells assessed as late apoptotic cells at 2 uM after 24 hrs by annexin V-FITC/propidium iodide staining-based flow cytometry (reference value: 2.1%); assay type: functional; procedure, shortened: as §1
MCF7 [20] = assay: Induction of apoptosis in human MCF7 cells assessed as necrotic cells at 2 uM after 12 hrs by annexin V-FITC/propidium iodide staining-based flow cytometry (reference value: 4.7%); assay type: functional; procedure, shortened: as §1
MCF7 [21] = assay: Induction of apoptosis in human MCF7 cells assessed as viable cells at 8 uM after 24 hrs by annexin V-FITC/propidium iodide staining-based flow cytometry (reference value: 87.1%); assay type: functional; conditions: MCF7, 24 h, read-out: Activity
MCF7 [22] = assay: Cell cycle arrest in human MCF7 cells assessed as accumulation at S phase at 4 uM after 12 hrs by propidium iodide staining-based flow cytometry (reference value: 26.65%); assay type: functional
MCF7 [23] = assay: Induction of apoptosis in human MCF7 cells assessed as necrotic cells at 4 uM after 24 hrs by annexin V-FITC/propidium iodide staining-based flow cytometry (reference value: 6.2%); assay type: functional; procedure, shortened: as §1
MCF7 [24] = assay: Cell cycle arrest in human MCF7 cells assessed as accumulation at G2/M phase at 8 uM after 24 hrs by propidium iodide staining-based flow cytometry (reference value: 16.27%); assay type: functional
[25] = Cytotoxicity against human EC9706 cells after 72 hrs by MTT assay; assay type: functional, cell-based; conditions: EC9706, 72 h; procedure, shortened: as §2
MCF7 [26] = assay: Induction of apoptosis in human MCF7 cells assessed as early apoptotic cells at 8 uM after 24 hrs by annexin V-FITC/propidium iodide staining-based flow cytometry (reference value: 4.5%); assay type: functional; procedure, shortened: as §1
MCF7 [27] = assay: Induction of apoptosis in human MCF7 cells assessed as necrotic cells at 8 uM after 12 hrs by annexin V-FITC/propidium iodide staining-based flow cytometry (reference value: 4.7%); assay type: functional; procedure, shortened: as §1
HEK293 = assay: Cytotoxicity against human HEK293 cells after 72 hrs by MTT assay; assay type: cell-based; conditions: HEK293, 72 h
MCF7 [28] = assay: Cell cycle arrest in human MCF7 cells assessed as accumulation at G2/M phase at 8 uM after 12 hrs by propidium iodide staining-based flow cytometry (reference value: 16.53%); assay type: functional
[29] = Cytotoxicity against human GES-1 cells after 72 hrs by MTT assay; assay type: cell-based; conditions: GES1, 72 h
MCF7 [30] = assay: Cell cycle arrest in human MCF7 cells assessed as accumulation at G1/G0 phase at 4 uM after 24 hrs by propidium iodide staining-based flow cytometry (reference value: 46.77%); assay type: functional
MCF7 [31] = assay: Cell cycle arrest in human MCF7 cells assessed as accumulation at G2/M phase at 2 uM after 24 hrs by propidium iodide staining-based flow cytometry (reference value: 16.27%); assay type: functional
MCF7 [32] = assay: Cell cycle arrest in human MCF7 cells assessed as accumulation at G1/G0 phase at 2 uM after 24 hrs by propidium iodide staining-based flow cytometry (reference value: 46.77%); assay type: functional

SMILES: O=C(CSC(=S)N[C@H]1CCOC1=O)Nc1ccc(C(=O)/C=C/c2ccccc2Cl)cc1
- Activity (MCF7 [1]): 18.26%
- viability at 8 µM (MCF7 [2]): 75.9%
- Activity (MCF7 [3]): 67.5%
- Activity (MCF7 [4]): 14.7%
- Activity (MCF7 [5]): Dose-dependent effect
- Activity (MCF7 [6]): 33.39%
- Activity (MCF7 [7]): 47.37%
- Activity (MCF7 [8]): 32.7%
- IC50 (MCF7 [9]): 5.57 µM
- Activity (MCF7 [10]): tde
- Activity (MCF7 [11]): 14.45%
- Activity (MCF7 [12]): 23.92%
- Activity (MCF7 [13]): tde
- Activity (MCF7 [14]): 58.39%
- Activity (MCF7 [15]): 25.84%
- viability at 2 µM (MCF7 [16]): 82.1%
- Activity (MCF7 [17]): 6.1%
- Activity (MCF7 [18]): 1.6%
- Activity (MCF7 [19]): 2.1%
- Activity (MCF7 [20]): 4.9%
- viability at 8 µM (MCF7 [21]): 46%
- Activity (MCF7 [22]): 24.4%
- Activity (MCF7 [23]): 4.1%
- Activity (MCF7 [24]): 63.06%
- IC50 [25]: 34.1 µM
- Activity (MCF7 [26]): 43.2%
- Activity (MCF7 [27]): 3.5%
- IC50 (HEK293): 21.1 µM
- Activity (MCF7 [28]): 33.6%
- IC50 [29]: 23.5 µM
- Activity (MCF7 [30]): 39.43%
- Activity (MCF7 [31]): 26.69%
- Activity (MCF7 [32]): 40.44%
